Experimental data published in ChEMBL document CHEMBL3045304, “Sesquiterpene lactones with potential use as natural herbicide models. 2. guaianolides” (2000).
Calls of active or inactive are those of the source. The rule behind the calls is not given here.

What follows are compounds tested on Allium cepa (assay: Inhibition of germination of Allium cepa cv. Valenciana (onion) at 0.1 mM or 1 mM after 5 days relative to untreated control).
Format: functional

SMILES | inhibition
C=C1C(=O)O[C@H]2[C@H]1CCC(=C)[C@]1(O)C[C@@H](O)C(=C)[C@]21O | inactive

The compounds below were run on Triticum aestivum (assay: Inhibition of root length of Triticum aestivum cv. Cortex (wheat) at 0.1 mM or 1 mM after 5 days relative to untreated control).
Format: functional
In short: (§1)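 Wheat: 10 seeds per dish on filter paper with 5 mL test solution, 5 days in the dark at 25 °C, 10 replicates per concentration. Stock test solutions were 10^-3 or 10^-4 M in 10 mM MES, with lower levels made by dilution, all at pH 6.0. Parallel controls were run. Output is % difference from control.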

SMILES | inhibition (INH)
C=C1C(=O)O[C@H]2[C@H]1CCC(=C)[C@]1(O)C[C@@H](O)C(=C)[C@]21O | <20%

What follows are compounds tested on Triticum aestivum (assay: Inhibition of hypocotyl length of Triticum aestivum cv. Cortex (wheat) at 0.1 mM or 1 mM after 5 days relative to untreated control).
Format: functional
In short: as §1

SMILES | inhibition (INH)
C=C1C(=O)O[C@H]2[C@H]1CCC(=C)[C@]1(O)C[C@@H](O)C(=C)[C@]21O | <20%

Each compound was assayed on Triticum aestivum (assay: Inhibition of germination of Triticum aestivum cv. Cortex (wheat) at 0.1 mM or 1 mM after 5 days relative to untreated control).
Format: functional
In short: as §1

SMILES | inhibition
C=C1C(=O)O[C@H]2[C@H]1CCC(=C)[C@]1(O)C[C@@H](O)C(=C)[C@]21O | inactive

What follows are compounds tested on Solanum lycopersicum (assay: Inhibition of hypocotyl length of Solanum lycopersicum cv. Tres Cantos (tomato) at 0.1 mM or 1 mM after 5 days relative to untreated control).
Format: functional
In short: (§2)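 Lettuce and tomato seeds, 25 per dish on filter paper, received 5 mL test solution. Incubation was 5 days in the dark at 25 °C, with four replicates per concentration. Solutions were made at 10^-3 or 10^-4 M in 10 mM MES, diluted serially, and adjusted to pH 6.0. Parallel controls were run. Results are % difference from control.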

SMILES | inhibition
C=C1C(=O)O[C@H]2[C@H]1CCC(=C)[C@]1(O)C[C@@H](O)C(=C)[C@]21O | inactive

These compounds were tested on Solanum lycopersicum (assay: Inhibition of root length of Solanum lycopersicum cv. Tres Cantos (tomato) at 0.1 mM or 1 mM after 5 days relative to untreated control).
Format: functional
In short: as §2

SMILES | inhibition
C=C1C(=O)O[C@H]2[C@H]1CCC(=C)[C@]1(O)C[C@@H](O)C(=C)[C@]21O | inactive

These compounds were tested on Allium cepa (assay: Inhibition of root length of Allium cepa cv. Valenciana (onion) at 0.1 mM or 1 mM after 5 days relative to untreated control).
Format: functional

SMILES | inhibition
C=C1C(=O)O[C@H]2[C@H]1CCC(=C)[C@]1(O)C[C@@H](O)C(=C)[C@]21O | inactive

The compounds below were run on Triticum aestivum (assay: Stimulation of hypocotyl length of Triticum aestivum cv. Cortex (wheat) at 0.1 mM or 1 mM after 5 days relative to untreated control).
Format: functional
In short: as §1

SMILES | Activity
C=C1C(=O)O[C@H]2[C@H]1CCC(=C)[C@]1(O)C[C@@H](O)C(=C)[C@]21O | <20%

These compounds were tested on Triticum aestivum (assay: Stimulation of root length of Triticum aestivum cv. Cortex (wheat) at 0.1 mM or 1 mM after 5 days relative to untreated control).
Format: functional
In short: as §1

SMILES | Activity
C=C1C(=O)O[C@H]2[C@H]1CCC(=C)[C@]1(O)C[C@@H](O)C(=C)[C@]21O | <20%

What follows are compounds tested on Solanum lycopersicum (assay: Inhibition of germination of Solanum lycopersicum cv. Tres Cantos (tomato) at 0.1 mM or 1 mM after 5 days relative to untreated control).
Format: functional
In short: as §2

SMILES | inhibition (INH)
C=C1C(=O)O[C@H]2[C@H]1CCC(=C)[C@]1(O)C[C@@H](O)C(=C)[C@]21O | <20%

What follows are compounds tested on Lactuca sativa (assay: Inhibition of hypocotyl length of Lactuca sativa cv. Roman (lettuce) at 0.1 mM or 1 mM after 5 days relative to untreated control).
Format: functional
In short: as §2

SMILES | inhibition (INH)
C=C1C(=O)O[C@H]2[C@H]1CCC(=C)[C@]1(O)C[C@@H](O)C(=C)[C@]21O | 20%

What follows are compounds tested on Lactuca sativa (assay: Inhibition of root length of Lactuca sativa cv. Roman (lettuce) at 0.1 mM or 1 mM after 5 days relative to untreated control).
Format: functional
In short: as §2

SMILES | inhibition (INH)
C=C1C(=O)O[C@H]2[C@H]1CCC(=C)[C@]1(O)C[C@@H](O)C(=C)[C@]21O | <20%

The compounds below were run on Lactuca sativa (assay: Inhibition of germination of Lactuca sativa cv. Roman (lettuce) at 0.1 mM or 1 mM after 5 days relative to untreated control).
Format: functional
In short: as §2

SMILES | inhibition
C=C1C(=O)O[C@H]2[C@H]1CCC(=C)[C@]1(O)C[C@@H](O)C(=C)[C@]21O | inactive

What follows are compounds tested on Triticum aestivum (assay: Stimulation of germination of Triticum aestivum cv. Cortex (wheat) at 0.1 mM or 1 mM after 5 days relative to untreated control).
Format: functional
In short: as §1

SMILES | Activity
C=C1C(=O)O[C@H]2[C@H]1CCC(=C)[C@]1(O)C[C@@H](O)C(=C)[C@]21O | inactive

These compounds were tested on Solanum lycopersicum (assay: Stimulation of hypocotyl length of Solanum lycopersicum cv. Tres Cantos (tomato) at 0.1 mM or 1 mM after 5 days relative to untreated control).
Format: functional
In short: as §2

SMILES | Activity
C=C1C(=O)O[C@H]2[C@H]1CCC(=C)[C@]1(O)C[C@@H](O)C(=C)[C@]21O | inactive

These compounds were tested on Solanum lycopersicum (assay: Stimulation of root length of Solanum lycopersicum cv. Tres Cantos (tomato) at 0.1 mM or 1 mM after 5 days relative to untreated control).
Format: functional
In short: as §2

SMILES | Activity
C=C1C(=O)O[C@H]2[C@H]1CCC(=C)[C@]1(O)C[C@@H](O)C(=C)[C@]21O | inactive

These compounds were tested on Solanum lycopersicum (assay: Stimulation of germination of Solanum lycopersicum cv. Tres Cantos (tomato) at 0.1 mM or 1 mM after 5 days relative to untreated control).
Format: functional
In short: as §2

SMILES | Activity
C=C1C(=O)O[C@H]2[C@H]1CCC(=C)[C@]1(O)C[C@@H](O)C(=C)[C@]21O | <20%

The compounds below were run on Lepidium sativum (assay: Stimulation of hypocotyl length of Lepidium sativum at 0.1 mM or 1 mM after 5 days relative to untreated control).
Format: functional

SMILES | Activity
C=C1C(=O)O[C@H]2[C@H]1CCC(=C)[C@]1(O)C[C@@H](O)C(=C)[C@]21O | inactive

Each compound was assayed on Lepidium sativum (assay: Stimulation of root length of Lepidium sativum at 0.1 mM or 1 mM after 5 days relative to untreated control).
Format: functional

SMILES | Activity
C=C1C(=O)O[C@H]2[C@H]1CCC(=C)[C@]1(O)C[C@@H](O)C(=C)[C@]21O | <20%

These compounds were tested on Lactuca sativa (assay: Stimulation of root length of Lactuca sativa cv. Roman (lettuce) at 0.1 mM or 1 mM after 5 days relative to untreated control).
Format: functional
In short: as §2

SMILES | Activity
C=C1C(=O)O[C@H]2[C@H]1CCC(=C)[C@]1(O)C[C@@H](O)C(=C)[C@]21O | <20%

Each compound was assayed on Lactuca sativa (assay: Stimulation of hypocotyl length of Lactuca sativa cv. Roman (lettuce) at 0.1 mM or 1 mM after 5 days relative to untreated control).
Format: functional
In short: as §2

SMILES | Activity
C=C1C(=O)O[C@H]2[C@H]1CCC(=C)[C@]1(O)C[C@@H](O)C(=C)[C@]21O | 20%

What follows are compounds tested on Lactuca sativa (assay: Stimulation of germination of Lactuca sativa cv. Roman (lettuce) at 0.1 mM or 1 mM after 5 days relative to untreated control).
Format: functional
In short: as §2

SMILES | Activity
C=C1C(=O)O[C@H]2[C@H]1CCC(=C)[C@]1(O)C[C@@H](O)C(=C)[C@]21O | inactive

What follows are compounds tested on Lepidium sativum (assay: Inhibition of root length of Lepidium sativum at 0.1 mM or 1 mM after 4 days relative to untreated control).

SMILES | inhibition (INH)
C=C1C(=O)O[C@H]2[C@H]1CCC(=C)[C@]1(O)C[C@@H](O)C(=C)[C@]21O | <20%

What follows are compounds tested on Lepidium sativum (assay: Inhibition of germination of Lepidium sativum at 0.1 mM or 1 mM after 4 days relative to untreated control).

SMILES | Activity | inhibition
C=C1C(=O)O[C@H]2[C@H]1CCC(=C)[C@]1(O)C[C@@H](O)C(=C)[C@]21O | inactive | inactive

These compounds were tested on Lepidium sativum (assay: Inhibition of hypocotyl length of Lepidium sativum at 0.1 mM or 1 mM after 4 days relative to untreated control).

SMILES | inhibition
C=C1C(=O)O[C@H]2[C@H]1CCC(=C)[C@]1(O)C[C@@H](O)C(=C)[C@]21O | inactive

Each compound was assayed on Allium cepa (assay: Stimulation of root length of Allium cepa cv. Valenciana (onion) at 0.1 mM or 1 mM after 7 days relative to untreated control).

SMILES | Activity
C=C1C(=O)O[C@H]2[C@H]1CCC(=C)[C@]1(O)C[C@@H](O)C(=C)[C@]21O | inactive

The compounds below were run on Allium cepa (assay: Stimulation of germination of Allium cepa cv. Valenciana (onion) at 0.1 mM or 1 mM after 7 days relative to untreated control).

SMILES | Activity
C=C1C(=O)O[C@H]2[C@H]1CCC(=C)[C@]1(O)C[C@@H](O)C(=C)[C@]21O | inactive

What follows are compounds tested on Allium cepa (assay: Inhibition of hypocotyl length of Allium cepa cv. Valenciana (onion) at 0.1 mM or 1 mM after 7 days relative to untreated control).

SMILES | inhibition
C=C1C(=O)O[C@H]2[C@H]1CCC(=C)[C@]1(O)C[C@@H](O)C(=C)[C@]21O | inactive

Each compound was assayed on Allium cepa (assay: Stimulation of hypocotyl length of Allium cepa cv. Valenciana (onion) at 0.1 mM or 1 mM after 7 days relative to untreated control).

SMILES | Activity
C=C1C(=O)O[C@H]2[C@H]1CCC(=C)[C@]1(O)C[C@@H](O)C(=C)[C@]21O | inactive
